The target in experiment [1] is Epithelial discoidin domain-containing receptor 1 (Homo sapiens, UniProt Q08345). In words: Inhibition of recombinant human GST-tagged DDR1 catalytic domain (440 to 876 residues) expressed in baculovirus expression system using Fluorescein-poly GAT as substrate incubated for 1 hr in presence of ATP by LanthaScreen Eu kinase assay. In general terms: In TR-FRET formats the signal depends on donor and acceptor labels being close together.

For experiment [2], the target named is T1, Discoidin domain-containing receptor 2 (Homo sapiens, UniProt Q16832).
T1 sequence (Q16832 whole entry): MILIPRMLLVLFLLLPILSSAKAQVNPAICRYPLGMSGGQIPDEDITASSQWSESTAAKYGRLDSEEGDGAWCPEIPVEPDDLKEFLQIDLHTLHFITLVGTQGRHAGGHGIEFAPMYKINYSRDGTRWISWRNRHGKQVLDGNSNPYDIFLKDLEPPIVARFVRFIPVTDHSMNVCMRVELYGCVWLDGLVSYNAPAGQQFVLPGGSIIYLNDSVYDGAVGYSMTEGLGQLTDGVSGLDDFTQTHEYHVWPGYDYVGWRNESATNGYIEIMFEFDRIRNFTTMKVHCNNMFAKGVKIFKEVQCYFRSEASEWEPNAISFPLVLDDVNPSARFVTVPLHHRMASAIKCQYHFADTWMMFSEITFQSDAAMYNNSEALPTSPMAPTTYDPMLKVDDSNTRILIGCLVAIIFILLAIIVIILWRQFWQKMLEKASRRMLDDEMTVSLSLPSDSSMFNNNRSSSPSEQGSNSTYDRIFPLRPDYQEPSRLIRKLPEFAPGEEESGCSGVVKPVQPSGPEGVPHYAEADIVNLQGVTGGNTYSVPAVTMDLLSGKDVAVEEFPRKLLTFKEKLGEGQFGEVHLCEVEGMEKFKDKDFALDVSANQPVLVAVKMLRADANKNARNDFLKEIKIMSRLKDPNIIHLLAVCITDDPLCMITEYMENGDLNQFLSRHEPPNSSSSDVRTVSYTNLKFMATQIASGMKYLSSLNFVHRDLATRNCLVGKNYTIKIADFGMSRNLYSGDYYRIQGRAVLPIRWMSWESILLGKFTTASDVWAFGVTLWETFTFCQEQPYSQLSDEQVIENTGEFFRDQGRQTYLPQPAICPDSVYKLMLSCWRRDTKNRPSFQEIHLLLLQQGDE
Kind of experiment: Inhibition of recombinant human GST-tagged DDR2 cytoplasmic domain (427 to 855 residues) expressed in baculovirus expression system using Fluorescein-poly GAT as substrate incubated for 1 hr in presence of ATP by LanthaScreen Eu kinase assay. Summed up:
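LanthaScreen Eu kinase assay for DDR2; IC50 values are means of three independent experiments, variations <20%.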

The target of a further experiment is Bcr/Abl fusion protein (Homo sapiens, UniProt P00519). In words: Inhibition of human recombinant full length His-tagged Bcr-Abl expressed in baculovirus expression system using tyrosine-2 peptide as substrate after 1 hr in presence of […] ATP by FRET based Z'-LYTE assay. Summed up:
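FRET-based Z′-Lyte kinase assay for Bcr-Abl; IC50 values are means of three independent experiments, variations <20%.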

For experiment [3], the target named is Mast/stem cell growth factor receptor Kit (Homo sapiens, UniProt P10721). Kind of experiment: Inhibition of human recombinant His-tagged c-Kit cytoplasmic domain (544 to 976 residues) expressed in baculovirus expression system using Ser/Thr 6 peptide as substrate after 1 hr in presence of 300 uM ATP by FRET based Z'-LYTE assay.
Chain of Mast/stem cell growth factor receptor Kit (P10721 whole entry, the tested form may be a part): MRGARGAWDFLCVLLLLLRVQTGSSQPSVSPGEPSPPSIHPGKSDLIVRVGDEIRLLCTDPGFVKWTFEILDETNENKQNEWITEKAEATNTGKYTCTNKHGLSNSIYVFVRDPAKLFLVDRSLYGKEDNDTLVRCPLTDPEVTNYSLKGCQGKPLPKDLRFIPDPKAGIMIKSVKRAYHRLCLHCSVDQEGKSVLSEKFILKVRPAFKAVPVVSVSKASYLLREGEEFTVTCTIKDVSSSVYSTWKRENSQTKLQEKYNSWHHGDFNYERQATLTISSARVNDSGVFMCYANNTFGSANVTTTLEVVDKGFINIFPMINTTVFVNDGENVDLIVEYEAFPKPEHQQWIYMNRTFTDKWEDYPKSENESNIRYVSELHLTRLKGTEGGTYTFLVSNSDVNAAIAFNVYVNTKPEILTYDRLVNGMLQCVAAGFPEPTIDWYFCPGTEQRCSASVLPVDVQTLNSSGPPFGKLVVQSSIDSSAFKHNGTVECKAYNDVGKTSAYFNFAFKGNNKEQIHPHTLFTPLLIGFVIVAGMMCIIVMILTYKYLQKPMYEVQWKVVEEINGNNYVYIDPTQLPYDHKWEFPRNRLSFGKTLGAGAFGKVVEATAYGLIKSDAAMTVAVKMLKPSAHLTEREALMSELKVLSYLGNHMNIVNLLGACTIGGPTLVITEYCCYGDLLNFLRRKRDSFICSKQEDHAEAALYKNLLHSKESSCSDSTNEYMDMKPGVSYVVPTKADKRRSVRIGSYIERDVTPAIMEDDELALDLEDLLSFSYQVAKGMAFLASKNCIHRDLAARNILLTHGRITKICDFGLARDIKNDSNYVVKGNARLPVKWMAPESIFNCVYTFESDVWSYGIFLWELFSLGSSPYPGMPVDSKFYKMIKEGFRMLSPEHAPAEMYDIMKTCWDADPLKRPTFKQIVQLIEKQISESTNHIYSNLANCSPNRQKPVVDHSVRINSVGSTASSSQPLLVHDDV

Chain of Epithelial discoidin domain-containing receptor 1 (Q08345 whole entry, the tested form may be a part): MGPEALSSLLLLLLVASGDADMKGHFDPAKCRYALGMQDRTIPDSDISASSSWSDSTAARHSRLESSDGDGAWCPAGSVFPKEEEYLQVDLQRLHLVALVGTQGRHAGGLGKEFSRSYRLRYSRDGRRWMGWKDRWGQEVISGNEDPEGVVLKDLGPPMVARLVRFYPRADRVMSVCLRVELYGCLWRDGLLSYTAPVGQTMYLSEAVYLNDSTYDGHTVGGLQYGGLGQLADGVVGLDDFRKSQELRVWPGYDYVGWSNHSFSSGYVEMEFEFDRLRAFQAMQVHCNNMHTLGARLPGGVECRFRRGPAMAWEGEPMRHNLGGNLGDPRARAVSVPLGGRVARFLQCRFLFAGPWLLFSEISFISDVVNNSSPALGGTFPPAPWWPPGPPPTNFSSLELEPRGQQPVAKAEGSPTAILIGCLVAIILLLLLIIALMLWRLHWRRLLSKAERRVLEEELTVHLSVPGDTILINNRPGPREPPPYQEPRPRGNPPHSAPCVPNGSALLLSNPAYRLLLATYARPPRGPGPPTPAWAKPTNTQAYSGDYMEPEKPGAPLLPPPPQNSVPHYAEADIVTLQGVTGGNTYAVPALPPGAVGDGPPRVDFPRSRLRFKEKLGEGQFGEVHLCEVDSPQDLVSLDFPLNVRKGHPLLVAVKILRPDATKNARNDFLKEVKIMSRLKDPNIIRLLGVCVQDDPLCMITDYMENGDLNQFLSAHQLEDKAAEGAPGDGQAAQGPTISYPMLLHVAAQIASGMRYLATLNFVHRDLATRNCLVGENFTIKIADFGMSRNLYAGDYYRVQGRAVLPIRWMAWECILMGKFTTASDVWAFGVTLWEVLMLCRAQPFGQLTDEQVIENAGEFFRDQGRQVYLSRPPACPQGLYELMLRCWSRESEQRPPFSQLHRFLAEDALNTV
Chain of Bcr/Abl fusion protein (P00519 whole entry, the tested form may be a part): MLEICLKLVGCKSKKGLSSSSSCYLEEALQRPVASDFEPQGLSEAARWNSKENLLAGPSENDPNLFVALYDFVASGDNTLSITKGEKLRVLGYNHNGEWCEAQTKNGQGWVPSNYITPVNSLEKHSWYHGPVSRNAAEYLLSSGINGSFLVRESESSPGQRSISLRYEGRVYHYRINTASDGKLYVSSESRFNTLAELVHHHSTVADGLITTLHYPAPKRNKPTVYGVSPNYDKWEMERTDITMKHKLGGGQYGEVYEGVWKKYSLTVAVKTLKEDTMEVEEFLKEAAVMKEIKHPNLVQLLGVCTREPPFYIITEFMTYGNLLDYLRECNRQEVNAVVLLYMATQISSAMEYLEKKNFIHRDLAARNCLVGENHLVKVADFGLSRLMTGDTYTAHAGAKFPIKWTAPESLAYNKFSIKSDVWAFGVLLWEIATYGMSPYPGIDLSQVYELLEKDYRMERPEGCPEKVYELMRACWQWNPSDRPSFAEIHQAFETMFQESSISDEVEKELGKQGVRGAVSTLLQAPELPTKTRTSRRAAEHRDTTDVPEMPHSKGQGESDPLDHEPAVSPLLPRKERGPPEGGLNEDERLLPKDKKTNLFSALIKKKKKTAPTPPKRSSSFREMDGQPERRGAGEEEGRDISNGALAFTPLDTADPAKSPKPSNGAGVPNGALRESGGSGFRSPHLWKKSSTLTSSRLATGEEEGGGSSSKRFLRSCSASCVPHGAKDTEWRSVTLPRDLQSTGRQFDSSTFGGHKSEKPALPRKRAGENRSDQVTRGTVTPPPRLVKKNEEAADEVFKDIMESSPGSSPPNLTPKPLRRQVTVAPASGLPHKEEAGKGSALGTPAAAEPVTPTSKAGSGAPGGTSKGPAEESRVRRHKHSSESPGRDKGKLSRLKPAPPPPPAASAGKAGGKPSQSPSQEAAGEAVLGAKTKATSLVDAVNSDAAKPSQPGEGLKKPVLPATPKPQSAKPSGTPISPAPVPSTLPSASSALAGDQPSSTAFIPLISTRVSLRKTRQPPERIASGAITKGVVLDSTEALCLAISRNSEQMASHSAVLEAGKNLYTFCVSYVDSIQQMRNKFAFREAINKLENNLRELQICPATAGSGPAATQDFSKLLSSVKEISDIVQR
Chain of Bcr/Abl fusion protein (P11274 whole entry, further chain, the tested form may be a part): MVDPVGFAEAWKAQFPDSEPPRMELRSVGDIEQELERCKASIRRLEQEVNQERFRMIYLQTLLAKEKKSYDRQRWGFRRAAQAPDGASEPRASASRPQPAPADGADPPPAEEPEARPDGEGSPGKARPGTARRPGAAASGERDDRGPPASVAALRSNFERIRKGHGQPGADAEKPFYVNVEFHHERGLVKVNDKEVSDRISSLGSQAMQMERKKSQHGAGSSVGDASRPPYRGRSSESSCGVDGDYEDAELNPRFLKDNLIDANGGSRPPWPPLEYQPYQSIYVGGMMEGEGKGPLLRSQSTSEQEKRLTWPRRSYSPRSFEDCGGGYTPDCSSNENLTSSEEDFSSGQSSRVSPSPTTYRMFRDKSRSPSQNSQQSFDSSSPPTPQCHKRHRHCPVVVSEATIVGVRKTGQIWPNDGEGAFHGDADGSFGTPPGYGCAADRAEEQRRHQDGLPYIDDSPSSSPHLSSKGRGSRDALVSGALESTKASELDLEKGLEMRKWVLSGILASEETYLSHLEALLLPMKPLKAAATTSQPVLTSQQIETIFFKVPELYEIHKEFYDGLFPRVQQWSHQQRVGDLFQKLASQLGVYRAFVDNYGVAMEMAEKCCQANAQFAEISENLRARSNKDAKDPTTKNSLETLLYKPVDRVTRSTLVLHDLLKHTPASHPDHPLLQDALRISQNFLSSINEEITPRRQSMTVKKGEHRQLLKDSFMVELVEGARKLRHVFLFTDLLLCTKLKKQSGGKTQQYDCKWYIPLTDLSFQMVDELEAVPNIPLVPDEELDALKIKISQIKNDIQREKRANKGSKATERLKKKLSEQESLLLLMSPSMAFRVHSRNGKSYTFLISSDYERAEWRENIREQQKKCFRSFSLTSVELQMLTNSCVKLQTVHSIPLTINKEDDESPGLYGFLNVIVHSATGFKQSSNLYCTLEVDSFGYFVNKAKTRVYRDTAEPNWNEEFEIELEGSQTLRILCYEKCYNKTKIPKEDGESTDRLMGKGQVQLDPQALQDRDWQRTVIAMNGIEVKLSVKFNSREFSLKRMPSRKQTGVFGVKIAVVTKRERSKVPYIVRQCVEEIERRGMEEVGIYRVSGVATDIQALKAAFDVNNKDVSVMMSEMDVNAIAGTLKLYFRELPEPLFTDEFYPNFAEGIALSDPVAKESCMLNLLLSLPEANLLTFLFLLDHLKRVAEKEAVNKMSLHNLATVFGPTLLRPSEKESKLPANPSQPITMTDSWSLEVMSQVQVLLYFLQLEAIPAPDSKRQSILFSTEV

In the case of `CCc1ccc(C(=O)Nc2cccc(C(F)(F)F)c2)cc1-c1cc(F)cc(-c2cnc3cnccn23)c1`, the IC50 (as a rule, the concentration at which inhibition is half-maximal) came out at 30.3 nM in experiment [1], 1330 nM in experiment [2], 5.34 µM on Bcr/Abl fusion protein and 6.59 µM in experiment [3].
The matching figures for `CCc1ccc(C(=O)Nc2cccc(CN3CCN(C)CC3)c2)cc1-c1cccc(-c2cnc3cnccn23)c1`: 357 nM, over 10000 nM, 0.989 µM and 4.93 µM.
For the molecule `CCc1ccc(C(=O)Nc2cccc(C(F)(F)F)c2)cc1-c1cc(C#N)cc(-c2cnc3cnccn23)c1`, the IC50 came out at 15.6 nM in experiment [1], 947 nM in experiment [2], 5.64 µM at Bcr/Abl fusion protein and 3.72 µM in experiment [3].
For `CCc1ccc(C(=O)Nc2cccc(C(F)(F)F)c2)cc1-c1cc(OC)cc(-c2cnc3cnccn23)c1` the same measures were 16.5 nM, 1020 nM, 3.7 µM and 4.99 µM.
In the case of `CCc1ccc(C(=O)Nc2cc(C(F)(F)F)ccc2F)cc1-c1cc(C)cc(-c2cnc3cnccn23)c1`, the IC50 in experiment [1] is 36.5 nM; in experiment [2], over 5000 nM; at Bcr/Abl fusion protein it was over 10 µM; in experiment [3], over 10 µM.
Turning to `CCc1ccc(C(=O)Nc2cccc(C(F)(F)F)c2F)cc1-c1cc(C)cc(-c2cnc3cnccn23)c1`, the IC50 in experiment [1] is 73.8 nM; in experiment [2], over 5000 nM; at Bcr/Abl fusion protein it was over 10 µM; in experiment [3] it was over 10 µM.
Take `CCc1ccc(C(=O)Nc2ccccc2)cc1-c1cccc(-c2cnc3cnccn23)c1`: the IC50 was 4850 nM in experiment [1], over 10000 nM in experiment [2], 5.12 µM on Bcr/Abl fusion protein and 8.99 µM in experiment [3].
For `CCc1ccc(C(=O)Nc2cccc(C(F)(F)F)c2)cc1-c1cc(-c2cnc3cnccn23)cc(C(C)(C)C)c1` the same measures were 92 nM, over 10000 nM, over 10 µM and over 10 µM.
As for `CC(C)c1ccc(C(=O)Nc2cccc(C(F)(F)F)c2)cc1-c1cccc(-c2cnc3cnccn23)c1`, the IC50 in experiment [1] was 1260 nM; in experiment [2], over 10000 nM; on Bcr/Abl fusion protein it was over 10 µM; in experiment [3] it was 1.69 µM.
On to `CCc1ccc(C(=O)Nc2cccc(C(F)(F)F)c2)cc1-c1cccc(-c2cnc3cnccn23)c1`, for which the IC50 in experiment [1] was determined as 10.4 nM; in experiment [2] it was 725 nM; at Bcr/Abl fusion protein, 2.22 µM; in experiment [3] it was 2.92 µM.
For `CCc1ccc(C(=O)Nc2cccc(C(F)(F)F)c2)cc1-c1cc(Cl)cc(-c2cnc3cnccn23)c1` the same measures were 21.3 nM, 1080 nM, over 10 µM and 8.41 µM.
For `CCc1ccc(C(=O)Nc2cccc(C(F)(F)F)c2)cc1-c1cc(-c2cnc3cnccn23)ccc1C` the same measures were 63.7 nM, 610 nM, 1.45 µM and over 10 µM.
The matching figures for `CCc1ccc(C(=O)Nc2cc(CN3CCN(C)CC3)cc(C(F)(F)F)c2)cc1-c1cccc(-c2cnc3ccnn3c2)c1`: 359 nM, 197 nM, over 10 µM and over 10 µM.
Consider `CCc1cc(-c2cc(C(=O)Nc3cccc(C(F)(F)F)c3)ccc2CC)cc(-c2cnc3cnccn23)c1`, for which the IC50 in experiment [1] is 42.3 nM; in experiment [2] it was 3230 nM; at Bcr/Abl fusion protein it was over 10 µM; in experiment [3], over 10 µM.
As to `CCc1ccc(C(=O)Nc2cccc(C(F)(F)F)c2)cc1-c1cccc(-c2cnc3cnccn23)c1C`, the IC50 was 30.1 nM in experiment [1], 663 nM in experiment [2], 1.81 µM on Bcr/Abl fusion protein and 5.98 µM in experiment [3].
For the molecule `CCc1ccc(C(=O)Nc2cc(CN3CCN(C)CC3)cc(C(F)(F)F)c2)cc1C#Cc1cnc2ccnn2c1`, the IC50 in experiment [3] is over 10 µM.
As for `CCc1ccc(C(=O)Nc2ccc(C(F)(F)F)cc2)cc1-c1cccc(-c2cnc3cnccn23)c1`, the IC50 in experiment [1] was 1300 nM; in experiment [2], over 10000 nM; on Bcr/Abl fusion protein, 4.99 µM; in experiment [3], 3.98 µM.
As for `CCc1ccc(C(=O)Nc2cccc(C(F)(F)F)c2)cc1-c1ccc(C)c(-c2cnc3cnccn23)c1`, the IC50 was 108 nM in experiment [1], over 10000 nM in experiment [2], over 10 µM on Bcr/Abl fusion protein and over 10 µM in experiment [3].
As for `CCc1ccc(C(=O)Nc2ccc(F)c(C(F)(F)F)c2)cc1-c1cc(C)cc(-c2cnc3cnccn23)c1`, the IC50 in experiment [1] was 55.6 nM; in experiment [2] it was over 5000 nM; at Bcr/Abl fusion protein it was over 10 µM; in experiment [3] it was over 10 µM.
For the molecule `CCc1ccc(C(=O)Nc2cccc(C(F)(F)F)c2)cc1-c1cc(-c2cnc3cnccn23)cc(C(C)C)c1`, the IC50 in experiment [1] was 66.9 nM; in experiment [2] it was 2630 nM; on Bcr/Abl fusion protein, over 10 µM; in experiment [3] it was over 10 µM.
Take `CCc1ccc(C(=O)Nc2ccccc2C(F)(F)F)cc1-c1cccc(-c2cnc3cnccn23)c1`: the IC50 in experiment [1] is 4880 nM; in experiment [2], over 10000 nM; on Bcr/Abl fusion protein, over 10 µM; in experiment [3], over 10 µM.
Turning to `CCc1ccc(C(=O)Nc2cccc(C(F)(F)F)c2)cc1-c1cc(C)cc(-c2cnc3cnccn23)c1`, the IC50 was 22.5 nM in experiment [1], 1730 nM in experiment [2], over 10 µM at Bcr/Abl fusion protein and over 10 µM in experiment [3].
Take `CCc1ccc(C(=O)Nc2cc(CN3CCN(C)CC3)cc(C(F)(F)F)c2)cc1-c1cccc(-c2cnc3cnccn23)c1`: the IC50 in experiment [1] was 8.7 to 9.6 nM; in experiment [2] it was 66.1 nM; at Bcr/Abl fusion protein, 0.437 µM; in experiment [3], 0.62 µM.
The matching figures for `Cc1ccc(C(=O)Nc2cccc(C(F)(F)F)c2)cc1-c1cccc(-c2cnc3cnccn23)c1`: 9.2 nM, 135 nM, 0.237 µM and 0.0724 µM.

For the origin of these results see ChEMBL document CHEMBL4342493, “Design and Optimization of 3'-(Imidazo[1,2-a]pyrazin-3-yl)-[1,1'-biphenyl]-3-carboxamides as Selective DDR1 Inhibitors” (ACS Med Chem Lett, 2020).
